Source: ChEMBL document CHEMBL1909500, “Synthesis and in vitro anticancer activity of 6,7-methylenedioxy (or 5-hydroxy-6-methoxy)-2-(substituted selenophenyl)quinolin-4-one analogs” (Eur J Med Chem, 2011)

Columns and labels:
CAKI-1 = assay: Anticancer activity against human Caki1 cells after 48 hrs by MTT assay; type: functional; conditions: CAKI-1, 48 h
NCI/ADR-RES = assay: Anticancer activity against human NCI/ADR-RES cells after 48 hrs by MTT assay; type: functional
SF-295 = assay: Anticancer activity against human SF295 cells after 48 hrs by MTT assay; type: functional; conditions: SF-295, 48 h
BT-549 = assay: Anticancer activity against human BT549 cells after 48 hrs by MTT assay; type: functional; conditions: BT-549, 48 h
HL-60 = assay: Cytotoxicity against human HL60 cells after 48 hrs by MTT assay; type: functional, cell-based; conditions: HL-60, 48 h
Outline: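 H460 or HL-60 cells were exposed to vehicle or compound for 48 h. Growth was read by MTT reduction at 570 nm, and IC50 was calculated.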

OVCAR-4 = assay: Anticancer activity against human OVCAR4 cells after 48 hrs by MTT assay; type: functional; conditions: OVCAR-4, 48 h
A498 = assay: Anticancer activity against human A498 cells after 48 hrs by MTT assay; type: functional; conditions: A498, 48 h
IGROV-1 = assay: Anticancer activity against human IGROV1 cells after 48 hrs by MTT assay; type: functional; conditions: IGROV-1, 48 h
NCI-H226 = assay: Anticancer activity against human NCI-H226 cells after 48 hrs by MTT assay; type: functional; conditions: NCI-H226, 48 h
HL-60(TB) = assay: Anticancer activity against human HL-60(TB) cells after 48 hrs by MTT assay; type: functional; conditions: HL-60, 48 h
HCT-116 = assay: Anticancer activity against human HCT116 cells after 48 hrs by MTT assay; type: functional; conditions: HCT-116, 48 h
[1] = read-out: pLC50 (the source's name) (converted)

`Cc1ccc(-c2cc(=O)c3cc4c(cc3[nH]2)OCO4)[se]1` gave a GI50 (CAKI-1) of 1820 nM, a CC50 (CAKI-1; [1]) greater than 100000 nM and a TGI (CAKI-1; read-out: pTGI) greater than 100000 nM. The GI50 (NCI/ADR-RES) was 316 nM, the CC50 (NCI/ADR-RES; [1]) was greater than 100000 nM and the TGI (NCI/ADR-RES; read-out: pTGI) was greater than 100000 nM. For the same compound, the GI50 (SF-295) was 347 nM, the CC50 (SF-295; [1]) was greater than 100000 nM and the TGI (SF-295; read-out: pTGI) was greater than 100000 nM. For the same compound, the GI50 (BT-549) was 447 nM, the CC50 (BT-549; [1]) was greater than 100000 nM and the TGI (BT-549; read-out: pTGI) was greater than 100000 nM. For the same compound, the IC50 (HL-60) was 300 nM, the GI50 (OVCAR-4) was 575 nM and the CC50 (OVCAR-4; [1]) was greater than 100000 nM. It also gave a TGI (OVCAR-4; read-out: pTGI) greater than 100000 nM, a GI50 (A498) of 372 nM and a CC50 (A498; [1]) greater than 100000 nM. It also gave a TGI (A498; read-out: pTGI) greater than 100000 nM, a GI50 (IGROV-1) of 145 nM and a CC50 (IGROV-1; [1]) greater than 100000 nM. The TGI (IGROV-1; read-out: pTGI (converted)) was 457 nM, the GI50 (NCI-H226) was 389 nM and the CC50 (NCI-H226; [1]) was greater than 100000 nM. For the same compound, the TGI (NCI-H226; read-out: pTGI) was greater than 100000 nM, the GI50 (HL-60(TB)) was 204 nM and the CC50 (HL-60(TB); [1]) was 933 nM. The TGI (HL-60(TB); read-out: pTGI (converted)) was 437 nM, the GI50 (HCT-116) was 288 nM and the CC50 (HCT-116; [1]) was greater than 100000 nM. It also gave a TGI (HCT-116; read-out: pTGI) greater than 100000 nM.
